Assay results reported in ChEMBL document CHEMBL1137665, “Antistaphylococcal activity of CG400549, a new experimental FabI inhibitor, compared with that of other agents” (2007).
Values after ≈ are worked out from the molar mass of the structure shown.

Columns and labels:
Assay type in all cases: functional
Staphylococcus aureus [1] = test: Antimicrobial activity against methicillin-susceptible Staphylococcus aureus by agar dilution CLSI method
Outline: (§1)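 CLSI agar dilution MIC against S. aureus clinical isolates. Calcium was added to the medium for daptomycin testing. Vancomycin plates were read after a full 24-h incubation.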

Staphylococcus aureus [2] = test: Antimicrobial activity against methicillin-resistant Staphylococcus aureus by agar dilution CLSI method; outline: as §1
Staphylococcus aureus [3] = test: Antimicrobial activity against panton-valentine leukocidin-positive community-acquired methicillin-resistant Staphylococcus aureus 490 by agar dilution CLSI method
Outline: (§2)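 Agar dilution MIC per CLSI methodology; calcium supplemented for daptomycin testing; vancomycin plates read after a full 24-h incubation.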

Staphylococcus aureus [4] = test: Antimicrobial activity against vancomycin-resistant Staphylococcus aureus 509 Michigan by agar dilution CLSI method; outline: as §2
Staphylococcus aureus [5] = test: Antimicrobial activity against vancomycin-resistant Staphylococcus aureus 510 Hershey by agar dilution CLSI method; outline: as §2
Staphylococcus aureus [6] = test: Antimicrobial activity against panton-valentine leukocidin-negative community-acquired methicillin-resistant Staphylococcus aureus 481 after 14 passages with CG400549 measured after 10 antibiotic-free subculture by multi-step resistance selection technique
Outline: (§3)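 Mutants from multistep daily serial passage in subinhibitory drug were then subcultured daily 10 times on antibiotic-free medium. MIC was redetermined after these subcultures to assess stability. Clone identity was checked by pulsed-field gel electrophoresis.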

Staphylococcus aureus [7] = test: Antimicrobial activity against panton-valentine leukocidin-negative community-acquired methicillin-resistant Staphylococcus aureus 481 after 37 passages with Linezolid measured after 10 antibiotic-free subculture by multi-step resistance selection technique; outline: as §3
Staphylococcus aureus [8] = test: Antimicrobial activity against panton-valentine leukocidin-negative community-acquired methicillin-resistant Staphylococcus aureus 481 after 16 passages with quinupristin-dalfopristin measured after 10 antibiotic-free subculture by multi-step resistance selection technique; outline: as §3
Staphylococcus aureus [9] = test: Antimicrobial activity against panton-valentine leukocidin-positive community-acquired methicillin-resistant Staphylococcus aureus 490 after 17 passages with CG400549 measured after 10 antibiotic-free subculture by multi-step resistance selection technique
Outline: (§4)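 Multistep-selected mutants (daily passage at subinhibitory drug levels) then subcultured 10 times daily on antibiotic-free medium; MIC redetermined afterwards and compared with the MIC recorded at the end of selection; clone identity to parent checked by pulsed-field gel electrophoresis.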

Staphylococcus aureus [10] = test: Antimicrobial activity against panton-valentine leukocidin-positive community-acquired methicillin-resistant Staphylococcus aureus 490 after 22 passages with Linezolid measured after 10 antibiotic-free subculture by multi-step resistance selection technique; outline: as §4
Staphylococcus aureus [11] = test: Antimicrobial activity against panton-valentine leukocidin-positive community-acquired methicillin-resistant Staphylococcus aureus 490 after 23 passages with quinupristin-dalfopristin measured after 10 antibiotic-free subculture by multi-step resistance selection technique; outline: as §4
Staphylococcus aureus [12] = test: Antimicrobial activity against vancomycin-intermediate Staphylococcus aureus 504 after 14 passages with CG400549 measured after 10 times antibiotic-free subculture by multi-step resistance selection technique; outline: as §4
Staphylococcus aureus [13] = test: Antimicrobial activity against vancomycin-resistant Staphylococcus aureus 509 Michigan after 20 passages with daptomycin measured after 10 antibiotic-free subculture by multi-step resistance selection technique; outline: as §4
Staphylococcus aureus [14] = test: Antimicrobial activity against vancomycin-resistant Staphylococcus aureus 509 Michigan after 28 passages with Linezolid measured after 10 antibiotic-free subculture by multi-step resistance selection technique; outline: as §4
Staphylococcus aureus [15] = test: Antimicrobial activity against vancomycin-resistant Staphylococcus aureus 509 Michigan after 18 passages with quinupristin-dalfopristin measured after 10 antibiotic-free subculture by multi-step resistance selection technique; outline: as §4
Staphylococcus aureus [16] = test: Antimicrobial activity against methicillin and vancomycin-resistant Staphylococcus aureus 509 after single-step resistance selection by agar dilution CLSI method
Outline: (§5)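 Single-step selection on drug-containing agar across 10 strains (2 MSSA, 8 MRSA, including VRSA and VISA). Colonies arising on confluent background growth were retested by CLSI agar dilution MIC. Resistance was defined as an MIC more than 4× the parent MIC.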

Staphylococcus aureus [17] = test: Antimicrobial activity against vancomycin-resistant Staphylococcus aureus 510 Hershey after 18 passages with daptomycin measured after 10 antibiotic-free subculture by multi-step resistance selection technique; outline: as §4
Staphylococcus aureus [18] = test: Antimicrobial activity against vancomycin-resistant Staphylococcus aureus 510 Hershey after 14 passages with quinupristin-dalfopristin measured after 10 antibiotic-free subculture by multi-step resistance selection technique; outline: as §4
Staphylococcus aureus [19] = test: Antimicrobial activity against methicillin-resistant Staphylococcus aureus 547 by agar dilution CLSI method; outline: as §1
Staphylococcus aureus [20] = test: Antimicrobial activity against methicillin-susceptible Staphylococcus aureus 540 by agar dilution CLSI method; outline: as §1
Staphylococcus aureus [21] = test: Antimicrobial activity against panton-valentine leukocidin-negative community-acquired methicillin-resistant Staphylococcus aureus 481 after 14 passages by multi-step resistance selection technique
Outline: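 Multistep selection by daily serial passage of each strain in subinhibitory drug concentrations for the stated number of passages. Mutant MIC was then determined. Identity of mutants and parents was confirmed by pulsed-field gel electrophoresis.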

Staphylococcus aureus [22] = test: Antimicrobial activity against methicillin-resistant Staphylococcus aureus 525 after 14 passages with CG400549 measured after 10 antibiotic-free subculture by multi-step resistance selection technique; outline: as §3
Staphylococcus aureus [23] = test: Antimicrobial activity against methicillin-resistant Staphylococcus aureus 525 after 20 passages with daptomycin measured after 10 antibiotic-free subculture by multi-step resistance selection technique; outline: as §3
Staphylococcus aureus [24] = test: Antimicrobial activity against methicillin-resistant Staphylococcus aureus 525 after 16 passages with quinupristin-dalfopristin measured after 10 antibiotic-free subculture by multi-step resistance selection technique; outline: as §3
Staphylococcus aureus [25] = test: Antimicrobial activity against methicillin-resistant Staphylococcus aureus 547 after 14 passages with CG400549 measured after 10 antibiotic-free subculture by multi-step resistance selection technique; outline: as §3
Staphylococcus aureus [26] = test: Antimicrobial activity against methicillin-resistant Staphylococcus aureus 547 after 21 passages with daptomycin measured after 10 antibiotic-free subculture by multi-step resistance selection technique; outline: as §3
Staphylococcus aureus [27] = test: Antimicrobial activity against methicillin-resistant Staphylococcus aureus 547 after 21 passages with quinupristin-dalfopristin measured after 10 antibiotic-free subculture by multi-step resistance selection technique; outline: as §3
Staphylococcus aureus [28] = test: Antimicrobial activity against vancomycin-intermediate Staphylococcus aureus 555 Hershey after 20 passages with quinupristin-dalfopristin measured after 10 antibiotic-free subculture by multi-step resistance selection technique; outline: as §4
Staphylococcus aureus [29] = test: Antimicrobial activity against methicillin-susceptible Staphylococcus aureus 540 after 14 passages with CG400549 measured after 10 antibiotic-free subculture by multi-step resistance selection technique; outline: as §3
Staphylococcus aureus [30] = test: Antimicrobial activity against methicillin-susceptible Staphylococcus aureus 540 after 24 passages with daptomycin measured after 10 antibiotic-free subculture by multi-step resistance selection technique; outline: as §3
Staphylococcus aureus [31] = test: Antimicrobial activity against methicillin-susceptible Staphylococcus aureus 540 after 36 passages with Linezolid measured after 10 antibiotic-free subculture by multi-step resistance selection technique; outline: as §3
Staphylococcus aureus [32] = test: Antimicrobial activity against methicillin-susceptible Staphylococcus aureus 543 after 17 passages with daptomycin measured after 10 antibiotic-free subculture by multi-step resistance selection technique; outline: as §3
Staphylococcus aureus [33] = test: Antimicrobial activity against methicillin-susceptible Staphylococcus aureus 543 after 18 passages with quinupristin-dalfopristin measured after 10 antibiotic-free subculture by multi-step resistance selection technique; outline: as §3
Staphylococcus aureus [34] = test: Antimicrobial activity against methicillin-resistant vancomycin-intermediate Staphylococcus aureus 504 after single-step resistance selection by agar dilution CLSI method; outline: as §5
Staphylococcus aureus [35] = test: Antimicrobial activity against methicillin-resistant Staphylococcus aureus 490 after single-step resistance selection by agar dilution CLSI method; outline: as §5
Staphylococcus aureus [36] = test: Antimicrobial activity against methicillin-susceptible Staphylococcus aureus 540 after single-step resistance selection by agar dilution CLSI method; outline: as §5

SMILES	MIC50 (Staphylococcus aureus [1])	MIC90 (Staphylococcus aureus [1])	MIC50 (Staphylococcus aureus [2])	MIC90 (Staphylococcus aureus [2])	MIC (Staphylococcus aureus [3])	MIC (Staphylococcus aureus [4])	MIC (Staphylococcus aureus [5])	MIC (Staphylococcus aureus [6])	MIC (Staphylococcus aureus [7])	MIC (Staphylococcus aureus [8])	MIC (Staphylococcus aureus [9])	MIC (Staphylococcus aureus [10])	MIC (Staphylococcus aureus [11])	MIC (Staphylococcus aureus [12])	MIC (Staphylococcus aureus [13])	MIC (Staphylococcus aureus [14])	MIC (Staphylococcus aureus [15])	MIC (Staphylococcus aureus [16])	MIC (Staphylococcus aureus [17])	MIC (Staphylococcus aureus [18])	also measured
CCCCCCCCCC(=O)N[C@@H](Cc1c[nH]c2ccccc12)C(=O)N[C@H](CC(N)=O)C(=O)N[C@@H](CC(=O)O)C(=O)N[C@@H]1C(=O)NCC(=O)N[C@@H](CCCN)C(=O)N[C@@H](CC(=O)O)C(=O)N[C@H](C)C(=O)N[C@@H](CC(=O)O)C(=O)NCC(=O)N[C@H](CO)C(=O)N[C@@H]([C@H](C)CC(=O)O)C(=O)N[C@@H](CC(=O)c2ccccc2N)C(=O)O[C@@H]1C	1 µg/mL (≈ 0.617 µM)	1 µg/mL (≈ 0.617 µM)	0.5 µg/mL (≈ 0.309 µM)	0.5 µg/mL (≈ 0.309 µM)	1 µg/mL (≈ 0.617 µM)	1 µg/mL (≈ 0.617 µM)	1 µg/mL (≈ 0.617 µM)	1 µg/mL (≈ 0.617 µM)	1 µg/mL (≈ 0.617 µM)	1 µg/mL (≈ 0.617 µM)	1 µg/mL (≈ 0.617 µM)	1 µg/mL (≈ 0.617 µM)	1 µg/mL (≈ 0.617 µM)	1 µg/mL (≈ 0.617 µM)	4 µg/mL (≈ 2.47 µM)	2 µg/mL (≈ 1.23 µM)	1 µg/mL (≈ 0.617 µM)	0.5 µg/mL (≈ 0.309 µM)	4 µg/mL (≈ 2.47 µM)	0.5 µg/mL (≈ 0.309 µM)	MIC (Staphylococcus aureus [19]): 1 µg/mL (≈ 0.617 µM); MIC (Staphylococcus aureus [20]): 1 µg/mL (≈ 0.617 µM); MIC (Staphylococcus aureus [21]): 8 µg/mL (≈ 4.94 µM); MIC (Staphylococcus aureus [22]): 1 µg/mL (≈ 0.617 µM); MIC (Staphylococcus aureus [23]): 2 µg/mL (≈ 1.23 µM); MIC (Staphylococcus aureus [24]): 1 µg/mL (≈ 0.617 µM); MIC (Staphylococcus aureus [25]): 1 µg/mL (≈ 0.617 µM); MIC (Staphylococcus aureus [26]): 4 µg/mL (≈ 2.47 µM); MIC (Staphylococcus aureus [27]): 1 µg/mL (≈ 0.617 µM); MIC (Staphylococcus aureus [28]): 2 µg/mL (≈ 1.23 µM); MIC (Staphylococcus aureus [29]): 1 µg/mL (≈ 0.617 µM); MIC (Staphylococcus aureus [30]): 2 µg/mL (≈ 1.23 µM); MIC (Staphylococcus aureus [31]): 2 µg/mL (≈ 1.23 µM); MIC (Staphylococcus aureus [32]): 4 µg/mL (≈ 2.47 µM); MIC (Staphylococcus aureus [33]): 2 µg/mL (≈ 1.23 µM); MIC (Staphylococcus aureus [34]): 0.5 µg/mL (≈ 0.309 µM); MIC (Staphylococcus aureus [35]): 0.5 µg/mL (≈ 0.309 µM); MIC (Staphylococcus aureus [36]): 0.5 µg/mL (≈ 0.309 µM)
Cc1c(N)cccc1Cn1ccc(OCCc2cccs2)cc1=O [CG-400549]	0.25 µg/mL (≈ 0.734 µM)	0.25 µg/mL (≈ 0.734 µM)	0.25 µg/mL (≈ 0.734 µM)	0.25 µg/mL (≈ 0.734 µM)	0.25 µg/mL (≈ 0.734 µM)	1 µg/mL (≈ 2.94 µM)	0.25 µg/mL (≈ 0.734 µM)	2 µg/mL (≈ 5.87 µM)	0.125 µg/mL (≈ 0.367 µM)	0.25 µg/mL (≈ 0.734 µM)	8 µg/mL (≈ 23.5 µM)	0.25 µg/mL (≈ 0.734 µM)	0.125 µg/mL (≈ 0.367 µM)	2 µg/mL (≈ 5.87 µM)	1 µg/mL (≈ 2.94 µM)	0.5 µg/mL (≈ 1.47 µM)	1 µg/mL (≈ 2.94 µM)	0.125 µg/mL (≈ 0.367 µM)	0.125 µg/mL (≈ 0.367 µM)	0.25 µg/mL (≈ 0.734 µM)	MIC (Staphylococcus aureus [19]): 0.125 µg/mL (≈ 0.367 µM); MIC (Staphylococcus aureus [20]): 0.125 µg/mL (≈ 0.367 µM); MIC (Staphylococcus aureus [21]): 2 µg/mL (≈ 5.87 µM); MIC (Staphylococcus aureus [22]): 4 µg/mL (≈ 11.7 µM); MIC (Staphylococcus aureus [23]): 0.125 µg/mL (≈ 0.367 µM); MIC (Staphylococcus aureus [24]): 0.125 µg/mL (≈ 0.367 µM); MIC (Staphylococcus aureus [25]): 8 µg/mL (≈ 23.5 µM); MIC (Staphylococcus aureus [26]): 0.125 µg/mL (≈ 0.367 µM); MIC (Staphylococcus aureus [27]): 0.125 µg/mL (≈ 0.367 µM); MIC (Staphylococcus aureus [28]): 0.25 µg/mL (≈ 0.734 µM); MIC (Staphylococcus aureus [29]): 4 µg/mL (≈ 11.7 µM); MIC (Staphylococcus aureus [30]): 0.125 µg/mL (≈ 0.367 µM); MIC (Staphylococcus aureus [31]): 0.125 µg/mL (≈ 0.367 µM); MIC (Staphylococcus aureus [32]): 0.125 µg/mL (≈ 0.367 µM); MIC (Staphylococcus aureus [33]): 0.125 µg/mL (≈ 0.367 µM); MIC (Staphylococcus aureus [34]): 0.125 µg/mL (≈ 0.367 µM); MIC (Staphylococcus aureus [35]): 0.125 µg/mL (≈ 0.367 µM); MIC (Staphylococcus aureus [36]): 0.125 µg/mL (≈ 0.367 µM)
